Reference: ChEMBL document CHEMBL1128739, “Structure-activity relationships in the 8-amino-6,7,8,9-tetrahydro-3H-benz[e]indole ring system. 2. Effects of 8-amino nitrogen substitution on serotonin receptor binding and pharmacology” (J Med Chem, 1995)
Activity calls are given as the source filed them. The calls are words filed in the database; no cut-off is given here.

Experiments:
Rattus norvegicus [1] = experiment: The compound was tested in vivo for biochemical effect against the changes in different brain area levels of DOPA in reserpinized rat hemispheres (mainly cortex)at does 12.5 uM/kg; inactive; assay type: functional, organism-based
How it was run: (§1)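 Male Sprague-Dawley rats (200-300 g) pretreated with reserpine 5 mg/kg sc 18 h before. Injection volume 5 mL/kg, test solutions at neutral pH. DOPA and 5-HTP in limbic system, striatum and hemispheres measured by HPLC with electrochemical detection. Dose-response curves from four to six dose levels (n = 4) per brain area.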

Rattus norvegicus [2] = experiment: In vivo changes in different brain area levels of 5-HTP in reserpinized rat corpus striatum.; assay type: functional
How it was run: (§2)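 Male Sprague-Dawley rats (200-300 g) pretreated with reserpine 5 mg/kg sc 18 h before. Injection volume 5 mL/kg at neutral pH. Brain-region 5-HTP measured by HPLC with electrochemical detection. Dose-response curves used four to six doses, n = 4.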

Rattus norvegicus [3] = experiment: The compound was tested in vivo for biochemical effect against the changes in different brain area levels of DOPA in reserpinized rat limbic system at dose 12.5 uM/kg; inactive; assay type: functional, organism-based; how it was run: as §1
[4] = target: T1, 5-hydroxytryptamine receptor 1B (Homo sapiens, UniProt P28222); experiment: The compound was tested in vitro for binding affinity against cloned mammalian 5-hydroxytryptamine 1D receptor beta expressed in CHO cells, by using [3H]5-HT as radioligand; assay type: cell-based; parameters: concentration or dose not given beside the values; details: concentration not given here
How it was run: (§3)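 Membranes from CHO cells stably expressing the cloned receptor, made by mechanical disruption in ice-cold Tris/EDTA/EGTA pH 7.4 and differential centrifugation. [3H]serotonin at 1.7 nM in 50 mM Tris, 5 mM MgCl2, 0.1% ascorbic acid, pH 7.4. 11 drug concentrations in duplicate, 1 h at room temperature protected from light, then filtration. Excess serotonin defines nonspecific binding. One-site IC50 fit, Ki by Cheng-Prusoff.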

[5] = target: 5-hydroxytryptamine receptor 1D (Homo sapiens, UniProt P28221); experiment: In vitro binding affinity against cloned mammalian 5-hydroxytryptamine 1D receptor alpha expressed in CHO cells, by using [3H]5-HT as radioligand; assay type: cell-based
How it was run: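 Competition binding on CHO-cell membranes (20-60 μg protein) in 50 mM Tris, 5 mM MgCl2, 0.1% ascorbic acid, pH 7.4. Nonspecific binding defined with excess serotonin. 11 drug concentrations, each in duplicate. Incubated 1 h at room temperature, protected from light, then filtered and scintillation counted. IC50 taken from a one-site fit; Ki by Cheng-Prusoff.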

D(2) dopamine receptor [6] = target: T2, D(2) dopamine receptor (Rattus norvegicus, UniProt P61169); experiment: Binding affinity rat Dopamine receptor D2 expressed in CHO-K1 cells by [3H]U-86170 displacement.; assay type: cell-based
Rattus norvegicus [7] = experiment: The compound was tested in vivo for biochemical effect against the changes in different brain area levels of DOPA in reserpinized rat corpus striatum; assay type: functional; how it was run: as §1
D(3) dopamine receptor = D(3) dopamine receptor (Rattus norvegicus, UniProt P19020); experiment: In vitro binding affinity against cloned mammalian Dopamine receptor D3 expressed in CHO cells by, using [3H]-spiperone as radioligand; assay type: cell-based; details: read-out: Ki
Rattus norvegicus [8] = experiment: In vivo for biochemical effect against brain area levels of 5-HTP in reserpinized rat hemispheres (mainly cortex).; assay type: functional; how it was run: as §1
Rattus norvegicus [9] = experiment: The compound was tested in vivo for biochemical effect against the changes in different brain area levels of DOPA in reserpinized rat hemispheres (mainly cortex); inactive at dose 50 uM/kg; Inactive; assay type: functional, organism-based
Rattus norvegicus [10] = experiment: The compound was tested in vivo for biochemical effect against the changes in different brain area levels of DOPA in reserpinized rat limbic system; assay type: functional
How it was run: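 Rats (male Sprague-Dawley, 200-300 g) received reserpine 5 mg/kg sc 18 h before. Injections 5 mL/kg at neutral pH. DOPA accumulation measured by HPLC with electrochemical detection as an index of DA or NE synthesis rate. Four to six dose levels, n = 4. ED50 from a sigmoidal fit.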

Rattus norvegicus [11] = experiment: In vivo changes in different brain area levels of 5-HTP in reserpinized rat limbic system.; assay type: functional; how it was run: as §2
[12] = target: D(3) dopamine receptor (Rattus norvegicus) (UniProt P19020); experiment: The compound was tested in vitro for binding affinity against cloned mammalian Dopamine receptor D3 expressed in CHO cells by, using [3H]spiperone as radioligand; inactive at 10E-6 M; assay type: cell-based
Rattus norvegicus [13] = experiment: The compound was tested in vivo for biochemical effect against the changes in different brain area levels of 5-HTP in reserpinized rat hemispheres (mainly cortex)at does 50 uM/kg; Partial effect; assay type: functional, organism-based
Rattus norvegicus [14] = experiment: The compound was tested in vivo for biochemical effect against the changes in different brain area levels of 5-HTP in reserpinized rat limbic system at dose 50 uM/kg; Partial effect; assay type: functional, organism-based
D(2) dopamine receptor [15] = target: T2, D(2) dopamine receptor; experiment: In vitro binding affinity against cloned mammalian Dopamine receptor D2 expressed in CHO cells using [3H]U-86170 as radioligand; assay type: cell-based
How it was run: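 Membranes from CHO cells (20-60 μg protein) in 20 mM HEPES, 10 mM MgSO4, pH 7.4. Nonspecific binding defined with excess haloperidol. 11 concentrations, each in duplicate. Incubated 1 h at room temperature, then filtered and counted. IC50 from a one-site competition fit, converted to Ki by Cheng-Prusoff.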

Rattus norvegicus [16] = experiment: The compound was tested in vivo for biochemical effect against the changes in different brain area levels of 5-HTP in reserpinized rat corpus striatum at does 50 uM/kg; Partial effect; assay type: functional, organism-based
Rattus norvegicus [17] = experiment: The compound was tested in vivo for biochemical effect against the changes in different brain area levels of DOPA in reserpinized rat hemispheres (mainly cortex)at does 50 uM/kg; Inactive; assay type: functional, organism-based
Rattus norvegicus [18] = experiment: The compound was tested in vivo for biochemical effect against the changes in different brain area levels of DOPA in reserpinized rat corpus striatum at does 50 uM/kg; Inactive; assay type: functional, organism-based
Rattus norvegicus [19] = experiment: The compound was tested in vivo for biochemical effect against the changes in different brain area levels of DOPA in reserpinized rat limbic system; Inactive; assay type: functional, organism-based
Rattus norvegicus [20] = experiment: The compound was tested in vivo for biochemical effect against the changes in different brain area levels of DOPA in reserpinized rat hemispheres (mainly cortex) at dose 12.5 uM/kg; Inactive; assay type: functional, organism-based; how it was run: as §1
[21] = target: T1, 5-hydroxytryptamine receptor 1B; experiment: In vitro binding affinity against cloned mammalian 5-hydroxytryptamine 1D receptor beta expressed in CHO cells, by using [3H]5-HT as radioligand; assay type: cell-based; how it was run: as §3
Rattus norvegicus [22] = experiment: The compound was tested in vivo for biochemical effect against the changes in different brain area levels of DOPA in reserpinized rat corpus striatum at dose 12.5 uM/kg; Partial effect; assay type: functional, organism-based; how it was run: as §1
Rattus norvegicus [23] = experiment: The compound was tested in vivo for biochemical effect against the changes in different brain area levels of DOPA in reserpinized rat limbic system at dose 12.5 uM/kg; Partial effect; assay type: functional, organism-based; how it was run: as §1
Rattus norvegicus [24] = experiment: The compound was tested in vivo for biochemical effect against the changes in different brain area levels of DOPA in reserpinized rat hemispheres (mainly cortex)at dose 50 uM/kg; inactive; assay type: functional, organism-based
Rattus norvegicus [25] = experiment: The compound was tested in vivo for biochemical effect against the changes in different brain area levels of DOPA in reserpinized rat hemispheres (mainly cortex); inactive at the highest dose tested (3.1); assay type: functional, organism-based; how it was run: as §1

T1 sequence (P28222 whole entry): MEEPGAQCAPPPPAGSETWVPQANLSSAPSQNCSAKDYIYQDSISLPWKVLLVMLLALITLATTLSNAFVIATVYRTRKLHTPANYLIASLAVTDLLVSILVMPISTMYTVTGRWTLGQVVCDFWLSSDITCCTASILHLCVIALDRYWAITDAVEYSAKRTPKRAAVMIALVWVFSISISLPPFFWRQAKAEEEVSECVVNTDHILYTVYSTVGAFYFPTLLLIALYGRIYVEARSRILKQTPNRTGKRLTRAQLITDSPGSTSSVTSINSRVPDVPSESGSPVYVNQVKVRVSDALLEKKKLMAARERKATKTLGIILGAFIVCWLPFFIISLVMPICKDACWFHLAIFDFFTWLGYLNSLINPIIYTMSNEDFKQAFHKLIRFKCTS
Chain of 5-hydroxytryptamine receptor 1D (P28221 whole entry): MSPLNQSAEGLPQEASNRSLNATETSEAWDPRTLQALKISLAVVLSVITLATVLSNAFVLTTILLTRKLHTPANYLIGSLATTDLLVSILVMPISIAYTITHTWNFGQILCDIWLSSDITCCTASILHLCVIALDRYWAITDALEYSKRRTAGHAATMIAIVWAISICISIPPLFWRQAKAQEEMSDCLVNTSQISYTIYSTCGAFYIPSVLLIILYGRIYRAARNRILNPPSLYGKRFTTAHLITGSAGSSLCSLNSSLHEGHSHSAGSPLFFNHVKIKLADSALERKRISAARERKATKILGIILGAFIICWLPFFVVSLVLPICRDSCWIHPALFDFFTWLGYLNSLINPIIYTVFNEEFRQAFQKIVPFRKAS
Chain of D(3) dopamine receptor (P19020 whole entry): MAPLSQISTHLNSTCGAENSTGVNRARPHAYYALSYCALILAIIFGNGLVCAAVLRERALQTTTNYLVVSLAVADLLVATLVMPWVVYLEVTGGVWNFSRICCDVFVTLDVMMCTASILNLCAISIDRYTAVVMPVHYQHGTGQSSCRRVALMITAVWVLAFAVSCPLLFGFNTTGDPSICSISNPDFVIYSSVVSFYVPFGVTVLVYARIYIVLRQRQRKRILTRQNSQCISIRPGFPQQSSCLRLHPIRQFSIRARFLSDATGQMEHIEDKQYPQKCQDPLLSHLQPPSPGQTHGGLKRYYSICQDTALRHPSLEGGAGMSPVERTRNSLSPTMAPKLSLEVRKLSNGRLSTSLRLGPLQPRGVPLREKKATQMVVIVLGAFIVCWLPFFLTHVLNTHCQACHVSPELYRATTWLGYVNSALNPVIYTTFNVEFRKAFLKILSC
T2 sequence (P61169 whole entry): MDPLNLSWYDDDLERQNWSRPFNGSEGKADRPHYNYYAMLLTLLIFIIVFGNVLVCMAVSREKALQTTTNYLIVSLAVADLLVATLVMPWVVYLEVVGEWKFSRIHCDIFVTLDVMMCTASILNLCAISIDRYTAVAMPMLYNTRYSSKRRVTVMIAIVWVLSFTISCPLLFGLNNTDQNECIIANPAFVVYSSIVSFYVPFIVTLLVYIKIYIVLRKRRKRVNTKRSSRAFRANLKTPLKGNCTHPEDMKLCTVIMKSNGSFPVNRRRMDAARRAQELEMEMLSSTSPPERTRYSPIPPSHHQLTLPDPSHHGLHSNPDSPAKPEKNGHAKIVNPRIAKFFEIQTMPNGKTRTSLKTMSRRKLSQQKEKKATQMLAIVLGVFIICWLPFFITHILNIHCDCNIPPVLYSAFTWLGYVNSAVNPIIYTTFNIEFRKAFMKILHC
Chain of D(3) dopamine receptor (Rattus norvegicus) (P19020 whole entry): as the sequence (P19020 whole entry) above

Ki [5] | Ki (D(2) dopamine receptor [6]) | SMILES | ED50 (Rattus norvegicus [2]) | inhibition [4] | ED50 (Rattus norvegicus [7]) | Ki (D(3) dopamine receptor) | ED50 (Rattus norvegicus [8]) | ED50 (Rattus norvegicus [10]) | ED50 (Rattus norvegicus [11]) | Ki [21] | also measured
77 nM | 94 nM | c1cc2c3c(ccc2[nH]1)CCC(N1CCCC1)C3 (stereo not given) | 0.066 µmol/kg | < 45% | 3.26 µmol/kg |  | 0.051 µmol/kg | 1.57 µmol/kg | 0.092 µmol/kg |  | ED50 (Rattus norvegicus [9]): inactive; inhibition [12]: < 45%
192 nM | 22 nM | CCCN(Cc1ccccc1)C1CCc2ccc3[nH]ccc3c2C1 (stereo not given) | 6.87 µmol/kg |  | 8.77 µmol/kg | 43 nM | 6.72 µmol/kg | 8.1 µmol/kg | 7.58 µmol/kg | 4610 nM | ED50 (Rattus norvegicus [24]): inactive

More lines, now with the values behind:

SMILES | Ki [5] | Ki (D(2) dopamine receptor [6]) | ED50 (Rattus norvegicus [2]) | inhibition [4] | ED50 (Rattus norvegicus [7]) | Ki (D(3) dopamine receptor) | ED50 (Rattus norvegicus [8]) | ED50 (Rattus norvegicus [10]) | ED50 (Rattus norvegicus [11]) | Ki [21] | also measured
C=CCN(CCC)C1CCc2ccc3[nH]ccc3c2C1 (stereo not given) | 35 nM | 42 nM | 0.18 µmol/kg | < 45% | 0.97 µmol/kg | 77 nM |  |  |  |  | ED50 (Rattus norvegicus [1]): inactive; ED50 (Rattus norvegicus [3]): inactive
CCCN(CCC)CC1CCc2ccc3[nH]cc(C=O)c3c2C1 (stereo not given) |  |  |  |  |  |  |  |  |  |  | ED50 (Rattus norvegicus [13]): Weak activity; ED50 (Rattus norvegicus [14]): Weak activity; Ki (D(2) dopamine receptor [15]; cho): Not Active; ED50 (Rattus norvegicus [16]): Weak activity; ED50 (Rattus norvegicus [17]): inactive; ED50 (Rattus norvegicus [18]): inactive; ED50 (Rattus norvegicus [19]): inactive
CN(C)[C@@H]1CCc2ccc3[nH]cc(C=O)c3c2C1 |  |  | 0.95 µmol/kg |  |  | 265 nM | 0.56 µmol/kg |  | 2.9 µmol/kg | 20 nM | ED50 (Rattus norvegicus [20]): inactive; Ki (D(2) dopamine receptor [15]; read-out: Ki): 13 nM; ED50 (Rattus norvegicus [22]): Weak activity; ED50 (Rattus norvegicus [23]): Weak activity
CCCN(CCC)[C@@H]1CCc2ccc3[nH]ccc3c2C1 |  |  |  |  |  |  |  |  |  |  | ED50 (Rattus norvegicus [25]): inactive
